In ChEMBL document CHEMBL2016465, “Host-directed Inhibitors of Myxoviruses: Synthesis and in vitro Biochemical Evaluation” (ACS Med Chem Lett, 2011):

Experiments:
[1] = system: Measles morbillivirus; assay: Antiviral activity against Measles virus MVi/Alaska USA/16.00 genotype H2 infected in african green monkey Vero cells assessed as reduction in viral-induced cytopathogenicity; assay type: functional, organism-based; conditions: MVi/Alaska USA/16.00 genotype H2, Vero
Procedure, shortened: (§1)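 Run on actively dividing cells. EC50 from four-parameter variable-slope nonlinear regression, reported as the average of four experiments ± SEM. Highest concentration tested was 75 μM.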

[2] = system: Measles morbillivirus; assay: Antiviral activity against Measles virus; assay type: functional, organism-based; procedure, shortened: as §1
[3] = system: Vero; assay: (§2) Cytotoxicity against african green monkey Vero cells after 24 hrs by MTT assay; assay type: cell-based; conditions: chlorocebus sabaeus, vero, 24 h
Procedure, shortened: (§3)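 Run on confluent cell monolayers to reflect acute toxicity. CC50 is given as the range of two experiments. Highest concentration tested was 75 μM.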

[4] = as §2; assay type: cell-based; conditions: chlorocebus sabaeus, Vero cells; procedure, shortened: as §3
[5] = system: Measles morbillivirus; assay: Antiviral activity against Measles virus MVi/Alaska USA/16.00 genotype H2 infected in african green monkey Vero cells measured 28 to 36 hrs post infection by cell based virus yield reduction assay; assay type: functional, organism-based; conditions: MVi/Alaska USA/16.00 genotype H2, Vero; procedure, shortened: as §1
[6] = system: Human respirovirus 3; assay: Antiviral activity against Human parainfluenza virus 3; assay type: functional, organism-based
[7] = system: Respiratory syncytial virus; assay: Antiviral activity against Respiratory syncytial virus; assay type: functional, organism-based; conditions: human respiratory syncytial virus
[8] = system: Mumps virus; assay: Antiviral activity against Mumps virus; assay type: functional, organism-based; conditions: Mumps orthorubulavirus
[9] = system: Paramyxoviridae; assay: Antiviral activity against Paramyxovirus measured 28 to 36 hrs post infection by cell based virus yield reduction assay; assay type: functional
[10] = system: unidentified influenza virus; assay: Antiviral activity against Influenza virus; assay type: functional, organism-based

COc1ccc(-n2c(SC(C)C(=O)Nc3ncc(Cl)cc3Cl)nc3ccccc32)cc1 (stereo not drawn)
EC50 [1]: 350 nM
EC50 [2]: 200 nM
CC50 [3]: > 75000 nM

O=C(CSc1nc2ccccc2n1-c1ccccc1)Nc1ncc(Cl)cc1Cl
EC50 [2]: 700 nM

Cc1cccc(-n2c(SCC(=O)Nc3ncc(Cl)cc3Cl)nc3ccccc32)c1
EC50 [2]: 2100 nM

COc1ccc(-n2c(S[C@@H](C)C(=O)Nc3ccc(C)cc3Cl)nc3ccccc32)cc1
EC50 [1]: 300 nM

COc1ccc(-n2c(S[C@H](C)C(=O)Nc3ccc(C)cc3Cl)nc3ccccc32)cc1
EC50 [1]: 200 nM

COc1ccc(Cn2c(NC(C)C(=O)Nc3ccc(C)cc3Cl)nc3ccccc32)cc1 (stereo not drawn)
EC50 [1]: > 150000 nM

COc1ccc(-n2c(CCC(=O)Nc3ccc(C)cc3Cl)nc3ccccc32)cc1
EC50 [1]: > 150000 nM

Cc1ccc(NC(=O)[C@H](C)Oc2nc3ccccc3n2Cc2ccccc2)c(Cl)c1
EC50 [1]: > 150000 nM

COc1ccc(-n2c([S+]([O-])C(C)C(=O)Nc3ccc(C)cc3Cl)nc3ccccc32)cc1 (stereo not drawn)
EC50 [1]: 1300 nM
CC50 [3]: > 75000 nM

COc1ccc(-n2c(S(=O)(=O)C(C)C(=O)Nc3ccc(C)cc3Cl)nc3ccccc32)cc1 (stereo not drawn)
EC50 [1]: > 150000 nM

Cc1ccc(NC(=O)C(C)Sc2nc3ccccc3n2Cc2ccccc2)c(Cl)c1 (stereo not drawn)
EC50 [1]: 400 nM
CC50 [3]: > 75000 nM

COc1ccc(Cn2c(SC(C)C(=O)Nc3ccc(C)cc3Cl)nc3ccccc32)cc1 (stereo not drawn)
EC50 [1]: 700 nM
CC50 [3]: > 75000 nM

COc1ccc(-n2c(SC(C)C(=O)Nc3ncc(C(F)(F)F)cc3Cl)nc3ccccc32)cc1 (racemic)
EC50 [1]: 400 nM
CC50 at 24 h [4]: 9200 nM

CC(Sc1nc2ccccc2n1-c1ccc(F)cc1)C(=O)Nc1ncc(Cl)cc1Cl (racemic)
EC50 [1]: 100 nM
CC50 at 24 h [4]: 5900 nM

CCOc1ccc(-n2c(SC(C)C(=O)Nc3ncc(Cl)cc3Cl)nc3ccccc32)cc1 (racemic)
EC50 [1]: 100 nM
CC50 at 24 h [4]: 18500 nM

COc1ccc(-n2c(SC(C)C(=O)Nc3nc(C)c(Cl)cc3Cl)nc3ccccc32)cc1 (racemic)
EC50 [1]: 200 nM
CC50 at 24 h [4]: 7250 nM

COc1ccc(-n2c(SC(C)C(=O)Nc3ccc(Cl)cn3)nc3ccccc32)cc1 (racemic)
EC50 [1]: > 75000 nM

COc1ccc(-n2c(SC(C)C(=O)Nc3nc(C)c(Br)cc3Br)nc3ccccc32)cc1 (racemic)
EC50 [1]: 500 nM
CC50 at 24 h [4]: 9700 nM

COc1ccc(-n2c(SC(C)C(=O)Nc3ncc(C)cc3Cl)nc3ccccc32)cc1 (racemic)
EC50 [1]: 50 nM
CC50 at 24 h [4]: 880 nM

CCOc1ccc(-n2c(SC(C)C(=O)Nc3cc(C)cc(C)n3)nc3ccccc32)cc1 (racemic)
EC50 [1]: 1200 nM

Cc1nnc(NC(=O)C(C)Sc2nc3ccccc3n2-c2ccc(F)cc2)nc1C (racemic)
EC50 [1]: 17400 nM

COc1ccc(-n2c(SC(C)C(=O)Nc3cc(C)nn3C)nc3ccccc32)cc1 (racemic)
EC50 [1]: 500 nM
CC50 [3]: 75000 nM

COc1ccc(-n2c(SC(C)C(=O)Nc3nnc(C)c(C)n3)nc3ccccc32)cc1 (racemic)
EC50 [1]: 9300 nM

COc1ccc(-n2c(SC(C)C(=O)Nc3nc(C)cc(Cl)n3)nc3ccccc32)cc1 (racemic)
EC50 [1]: > 75000 nM

COc1ccc(-n2c(SC(C)C(=O)Nc3nc(C)cs3)nc3ccccc32)cc1 (racemic)
EC50 [1]: 2800 nM

COc1ccc(-n2c(SC(C)C(=O)Nc3cc(C)no3)nc3ccccc32)cc1 (racemic)
EC50 [1]: 400 nM
CC50 [3]: > 75000 nM

COc1ccc(-n2c(SC(C)C(=O)Nc3cc(Br)ccc3Br)nc3ccccc32)cc1 (racemic)
EC50 [1]: 1400 nM

COc1ccc(-n2c(SC(C)C(=O)Nc3ccc(C)cc3Cl)nc3ccccc32)cc1 (racemic)
EC50 [5]: 30 nM
EC50 [6]: 10 nM
EC50 [7]: 10 nM
EC50 [8]: 10 nM
EC50 [1]: 200 nM
EC50 [9]: 10 nM
EC50 [10]: 10 nM
CC50 [3]: > 75000 nM
